# Experimental data: ChEMBL document CHEMBL1155196, “N-hydroxybenzimidazole inhibitors of the transcription factor LcrF in Yersinia: novel antivirulence agents” (J Med Chem, 2009)
# Active and inactive are the calls of the source. The rule behind the calls is not given here.
# Columns and labels:
# J774.A1 [1] = test: Cytotoxicity against mouse J774A1 cells assessed as LDH release at 50 ug/mL after 18 hrs by colorimetric assay; format: cell-based; details: j774.a1, 18 h
# [2] = Inhibition of 6His-tagged Yersinia sp. LcrF binding to biotinylated double-stranded DNA by cell free-based chemiluminescence assay
# Method in brief: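 Biotinylated double-stranded DNA carrying LcrF sites (2 nM) captured on streptavidin plates and incubated with 6His-LcrF (20 nM) plus titrated inhibitor in Hepes/ammonium sulfate/KCl/EDTA buffer with 0.2% polysorbate 20 and 0.5% non-fat milk. After washing, anti-6His then HRP secondary antibody, chemiluminescence read-out. % inhibition against control wells, curve-fitted IC50; mostly mean of two independent experiments.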
# [3] = target: T1, HTH-type transcriptional regulator ExsA (Pseudomonas aeruginosa (strain ATCC 15692 / PAO1 / 1C / PRS 101 / LMG12228), UniProt P26993); test: Inhibition of Pseudomonas aeruginosa ExsA binding to DNA
# T1 sequence (P26993 whole entry): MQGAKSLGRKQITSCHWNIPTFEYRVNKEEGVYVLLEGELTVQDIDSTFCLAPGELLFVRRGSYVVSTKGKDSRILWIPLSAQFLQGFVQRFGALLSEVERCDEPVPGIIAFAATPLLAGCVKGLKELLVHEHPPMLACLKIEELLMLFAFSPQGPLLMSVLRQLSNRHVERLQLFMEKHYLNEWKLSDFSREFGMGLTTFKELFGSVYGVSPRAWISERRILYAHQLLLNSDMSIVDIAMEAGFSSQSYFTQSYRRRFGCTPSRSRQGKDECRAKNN
# Method in brief: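 ExsA-DNA binding run like the LcrF plate assay: immobilised biotinylated DNA, His-tagged regulator, titrated inhibitor, washing, anti-6His/HRP chemiluminescent detection, % inhibition against control wells, curve-fitted IC50.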
# Escherichia coli = test: Antimicrobial activity against Escherichia coli ATCC 25922 after 18 to 24 hrs by CLSI microdilution test; format: functional
# Staphylococcus aureus = test: Antimicrobial activity against Staphylococcus aureus RN450 after 18 to 24 hrs by CLSI microdilution test; format: functional
# J774.A1 [4] = test: Inhibition of Yersinia pseudotuberculosis YP3 pIB1 LcrF-mediated cytotoxicity against mouse J774A1 cells assessed as LDH release at 50 ug/mL after 18 hrs by colorimetric assay; format: cell-based; details: Yersinia pseudotuberculosis YPIII
# Method in brief: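 J774A.1 macrophages plated at 2 × 10^4 per well the day before. Y. pseudotuberculosis YPIIIpIB1 grown in 2-YT with 20 mM MgCl2 and 20 mM sodium oxalate, 90 min at 26 °C then 90 min at 37 °C. Infection at MOI 5–10 in DMEM, 2 h at 37 °C, 5% CO2. Gentamicin 50 μg/mL added, then ~18 h. Compound at 50 μg/mL in both culture and wells; vehicle DMSO/0.4% ethanolamine. LDH release measured colorimetrically, expressed as % of wild-type vehicle cytotoxicity.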
# [5] = Inhibition of Salmonella sp. SlyA binding to DNA
# Method in brief: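 Same format as the LcrF ELISA-type assay. Biotinylated double-stranded DNA carrying the binding sequence was captured on streptavidin-coated wells with His-tagged SlyA and titrated inhibitor. Buffer was 20 mM Hepes, 10 mM ammonium sulfate, 30 mM KCl, 1 mM EDTA, 0.2% polysorbate 20 and 0.5% non-fat milk. After washing, bound complex was detected with anti-6His then HRP secondary and chemiluminescence. IC50 came from dose-response fits against control wells.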
# [6] = system: Yersinia pseudotuberculosis; test: Antimicrobial activity against Yersinia pseudotuberculosis after 18 to 24 hrs by CLSI microdilution test; format: functional
SMILES,Activity (J774.A1 [1]),IC50 [2],other results
CC(=O)c1ccc2nc(-c3ccc(NC(=O)/C=C/c4ccc(F)cc4)cc3)n(O)c2c1,Non-toxic,39.4 µM,–
Cc1cc2nc(-c3ccc(NC(=O)/C=C/c4ccc(F)cc4)cc3)n(O)c2cc1[N+](=O)[O-],Non-toxic,7.6 µM,IC50 [3]: 6.7 µM; MIC (Escherichia coli): > 64 µg/mL; MIC (Staphylococcus aureus): > 64 µg/mL; Activity (J774.A1 [4]): Active; IC50 [5]: > 52 µM; MIC [6]: > 64 µg/mL
CCOc1cc2nc(-c3ccc(NC(=O)/C=C/c4ccc(F)cc4)cc3)n(O)c2cc1[N+](=O)[O-],Non-toxic,17.1 µM,Activity (J774.A1 [4]): Active
O=C(/C=C/c1ccc(F)cc1)Nc1ccc(-c2nc3ccc(-n4cccn4)cc3n2O)cc1,Non-toxic,53.7 µM,–
O=C(/C=C/c1ccc(F)cc1)Nc1ccc(-c2nc3ccccc3n2O)cc1,Non-toxic,> 100 µM,–
COc1cc(NC(=O)/C=C/c2ccc(F)cc2)ccc1-c1nc2ccc([N+](=O)[O-])cc2n1O,Non-toxic,13.5 µM,–
Cc1cc(-c2nc3ccc([N+](=O)[O-])cc3n2O)ccc1NC(=O)/C=C/c1ccc(F)cc1,Non-toxic,25.3 µM,–
O=C(/C=C/c1ccc(F)cc1)Nc1ccc(-c2nc3ccc([N+](=O)[O-])cc3n2O)nc1,Non-toxic,10.8 µM,Activity (J774.A1 [4]): inactive
O=C(/C=C/c1ccc(F)c(F)c1)Nc1ccc(-c2nc3ccc([N+](=O)[O-])cc3n2O)cc1,Non-toxic,14.5 µM,Activity (J774.A1 [4]): Active
O=C(/C=C/c1ccc(F)cc1)Nc1ccc(-c2nc3ccncc3n2O)cc1,Non-toxic,> 54.8 µM,–
O=C(CCc1ccc(F)cc1)Nc1ccc(-c2nc3ccc([N+](=O)[O-])cc3n2O)cc1,Non-toxic,> 53.5 µM,–
O=C(/C=C/c1ccc(F)cc1)Nc1ccc(-c2nc3ccc(Cl)cc3n2O)cc1,Non-toxic,> 100 µM,–
O=C(NCc1ccc(-c2nc3ccc([N+](=O)[O-])cc3n2O)cc1)c1ccc(F)cc1,Non-toxic,> 58.4 µM,–
COc1ccc(/C=C/C(=O)Nc2ccc(-c3nc4ccc([N+](=O)[O-])cc4n3O)cc2)cc1,Non-toxic,8 µM,IC50 [3]: 5.9 µM; MIC (Escherichia coli): > 64 µg/mL; MIC (Staphylococcus aureus): > 64 µg/mL; Activity (J774.A1 [4]): Active; IC50 [5]: > 55.2 µM; MIC [6]: > 64 µg/mL
O=C(/C=C/c1ccc(F)cc1)Nc1ccc(-c2nc3ccc(-n4ccnc4)cc3n2O)cc1,Non-toxic,37.3 µM,–
O=C(/C=C/c1ccc(C(F)(F)F)cc1)Nc1ccc(-c2nc3ccc([N+](=O)[O-])cc3n2O)cc1,Non-toxic,6.4 µM,–
O=C(/C=C/c1ccc(F)cc1)NCc1ccc(-c2nc3ccc([N+](=O)[O-])cc3n2O)cc1,Non-toxic,14 µM,–
N#Cc1ccc(/C=C/C(=O)Nc2ccc(-c3nc4ccc([N+](=O)[O-])cc4n3O)cc2)cc1,Non-toxic,16.4 µM,Activity (J774.A1 [4]): Active
O=C(/C=C/c1ccc(-n2cnnc2)cc1)Nc1ccc(-c2nc3ccc([N+](=O)[O-])cc3n2O)cc1,Non-toxic,35.7 µM,–
O=C(/C=C/c1ccc(F)cc1)Nc1ccc(-c2nc3ccc(F)cc3n2O)cc1,Non-toxic,> 100 µM,–
CS(=O)(=O)c1ccc2nc(-c3ccc(NC(=O)/C=C/c4ccc(F)cc4)cc3)n(O)c2c1,Non-toxic,87.4 µM,–

SMILES,Activity (J774.A1 [1]),IC50 [2],other results
O=C(Nc1ccc(-c2nc3ccc([N+](=O)[O-])cc3n2O)cc1)c1ccc(F)cc1,Non-toxic,17.7 µM,–
O=C(/C=C/c1ccc(F)cc1)Nc1ccc(-c2nc3ccc([N+](=O)[O-])cc3n2O)c(F)c1,Non-toxic,6.5 µM,–
N#Cc1ccc2nc(-c3ccc(NC(=O)/C=C/c4ccc(F)cc4)cc3)n(O)c2c1,Non-toxic,8.3 µM,–
O=C(/C=C/c1ccccc1)Nc1ccc(-c2nc3ccc([N+](=O)[O-])cc3n2O)cc1,Non-toxic,6.9 µM,–
O=C(/C=C/c1ccc(F)cc1)Nc1ccc(-c2nc3ccc(C(=O)O)cc3n2O)cc1,Non-toxic,38.5 µM,–
O=C(Cc1ccc(F)cc1)Nc1ccc(-c2nc3ccc([N+](=O)[O-])cc3n2O)cc1,Non-toxic,> 58.4 µM,–
O=C(/C=C/c1ccc(F)cc1)Nc1ccc(-c2nc3ccc([N+](=O)[O-])cc3n2O)cc1,Non-toxic,3.9 µM,IC50 [3]: 3.5 µM; MIC (Escherichia coli): > 64 µg/mL; MIC (Staphylococcus aureus): > 64 µg/mL; Activity (J774.A1 [4]): Active; IC50 [5]: > 53.8 µM; MIC [6]: > 64 µg/mL
CC(C)c1ccc(/C=C/C(=O)Nc2ccc(-c3nc4ccc([N+](=O)[O-])cc4n3O)cc2)cc1,Non-toxic,> 50.9 µM,–
O=C(/C=C/c1ccc(F)cc1)Nc1ccc(-c2nc3ccc([N+](=O)[O-])cc3n2O)cn1,Non-toxic,7.4 µM,–
O=C(/C=C/c1ccc(F)cc1)Nc1ccc(-c2nc3ccc(C(F)(F)F)cc3n2O)cc1,Non-toxic,59.7 µM,–
O=C(/C=C/c1ccc(F)cc1F)Nc1ccc(-c2nc3ccc([N+](=O)[O-])cc3n2O)cc1,Non-toxic,5 µM,–
CN(C)c1ccc(/C=C/C(=O)Nc2ccc(-c3nc4ccc([N+](=O)[O-])cc4n3O)cc2)cc1,Non-toxic,16.9 µM,–
O=C(/C=C/c1ccc(-c2c[nH]cn2)cc1)Nc1ccc(-c2nc3ccc([N+](=O)[O-])cc3n2O)cc1,Non-toxic,> 44.8 µM,–
COc1ccc(/C=C/C(=O)Nc2ccc(-c3nc4ccc([N+](=O)[O-])cc4n3O)cc2)c(OC)c1,Non-toxic,38.5 µM,–
O=C(/C=C/c1ccc(F)cc1)Nc1ccc(-c2nc3cc(F)c([N+](=O)[O-])cc3n2O)cc1,Non-toxic,26.6 µM,–
O=C(/C=C/c1ccc(F)cc1)Nc1ccc(-c2nc3ccc([N+](=O)[O-])cc3n2O)cc1F,Non-toxic,20.7 µM,–
CN(C)c1cc2nc(-c3ccc(NC(=O)/C=C/c4ccc(F)cc4)cc3)n(O)c2cc1[N+](=O)[O-],Non-toxic,66 µM,–
O=C(/C=C/c1ccc(O)cc1)Nc1ccc(-c2nc3ccc([N+](=O)[O-])cc3n2O)cc1,Non-toxic,> 57 µM,–
Cc1ccc(/C=C/C(=O)Nc2ccc(-c3nc4ccc([N+](=O)[O-])cc4n3O)cc2)cc1,Non-toxic,0.8 µM,Activity (J774.A1 [4]): inactive
COc1ccccc1/C=C/C(=O)Nc1ccc(-c2nc3ccc([N+](=O)[O-])cc3n2O)cc1,Non-toxic,20.9 µM,–
